# Hits are enriched below; roughly 1.5% of the tested compounds scored in any of these assays.
# CXCR6 inh: CXCR6 (human) receptor inhibition | O00574 | CHO-K1 PathHunter CXCR6 beta-arrestin, luminescence | inhibition, % at 20 µM | 0.36% of 360,000 active | AID 602244; in the data active means inhibition above about 34%, passing the limit was not always enough;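 further: antagonist mode with CXCL16 agonist at 10 nM final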
# APJ antagonist: APJ receptor antagonism. P35414. CHO-K1 APJ beta-arrestin complementation, luminescence. inhibition, % at 20 µM. 0.32% of 330,000 active. AID 2521;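 active means inhibition above about 40% at 20 µM, limit read from the data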;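 further: cells challenged with 10 nM apelin-13 agonist together with compound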
# EBI2 block: EBI2 (human) antagonism; EBI2 beta-arrestin recruitment, luminescence, 7a,25-OHC stimulated; inhibition, % at 5 µM; 0.81% of 360,000 active; in the data active means inhibition above about 38%;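 further: enzyme fragment complementation signal reports receptor beta-arrestin coupling in cells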
# CCR6 antag: blocks CCL20-driven beta-arrestin recruitment at human CCR6; CHO-K1 CCR6 PathHunter beta-arrestin, luminescence, CCL20-stimulated; inhibition, % at 20 µM; P51684; AID 493098; 0.49% of 340,000 active;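 active means compounds whose inhibition of the agonist-driven luminescence signal at 20 µM reaches about 50%, limit read from the data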;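 further: cells stimulated with CCL20 at 14 nM final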
# Target sequence (P51684 whole entry, looked up): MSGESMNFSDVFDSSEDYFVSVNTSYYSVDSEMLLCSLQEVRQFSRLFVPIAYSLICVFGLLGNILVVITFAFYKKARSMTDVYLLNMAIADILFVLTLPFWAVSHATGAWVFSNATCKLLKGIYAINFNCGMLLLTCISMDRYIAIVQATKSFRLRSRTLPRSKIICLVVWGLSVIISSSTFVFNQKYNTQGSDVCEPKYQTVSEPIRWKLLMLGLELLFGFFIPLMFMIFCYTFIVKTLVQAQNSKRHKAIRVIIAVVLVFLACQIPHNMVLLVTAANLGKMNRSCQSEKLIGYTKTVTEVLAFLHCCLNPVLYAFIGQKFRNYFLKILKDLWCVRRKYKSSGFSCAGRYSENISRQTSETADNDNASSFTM
# APJ ag: activates the human apelin receptor APJ; P35414; CHO-K1 APJ PathHunter beta-arrestin, luminescence; 0% DMSO wells, 100% apelin; activation, % at 20 µM; 0.11% of 330,000 active;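 active means activation more than six SD over the plate average, tested at 20 µM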
#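 Material: engineered CHO-K1 APJ arrestin reporter cells; amount: 1000 CHO-K1 reporter cells seeded per well; incubation: compound stimulation 90 min at 25 °C, detection 60 min; signal: luminescent beta-gal fragment complementation, chemiluminescent substrate; read-out basis: APJ agonist activity; controls: DMSO-only wells as negative, 10 nM Apelin-13 as positive control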
# A number is an active result; . = inactive; / = no result shown.
SMILES,CXCR6 inh,APJ antagonist,EBI2 block,CCR6 antag,APJ ag
O=C(Nc1ccc(C(=O)N2CCOCC2)cc1)c1cc(-c2cccnc2)nc2ccc(Cl)cc12,.,.,.,.,.
O=C1C=C(c2ccc(Cl)nc2)C[C@@H](c2ccc3c(c2)OCO3)C1,.,.,.,.,.
COc1ccc(/C=C/C2=NNC(=O)CC2)cc1,.,.,.,77,.
CNC(=S)N1N=C(c2ccc(C)cc2)CC1c1ccc(N(C)C)cc1 (stereo unspecified),.,.,87,.,.
CCOc1ccc2oc(C(=O)N3CCN(Cc4ccccc4)CC3)c(C)c2c1,.,.,44,.,.
O=C1/C(=C\c2ccccc2)CN(C(=O)CCN2CCCCC2)C/C1=C/c1ccccc1,66,/,52,82,/
Nc1cc(=O)[nH]n1C1CCCCC1,.,.,.,.,.
N#CC(=C1CCCC1)c1nc(-c2ccccc2O)cs1,.,.,65,.,.
CCCCNc1c(-c2ccc(SC(C)CC)c(OC)c2)nc2ccc(C)cn12 (stereo unspecified),.,.,55.0,.,.
COc1ccccc1CN1CC(C(=O)NC2CCOCC2)CCC1=O (stereo unspecified),.,.,.,.,.
CCOC(=O)c1cc(-c2ccc(F)cc2)nc2c1c(=O)[nH]c(=O)n2Cc1ccccc1,.,.,.,.,.
COc1ccc(NC(=O)Nc2cccc3c2O[C@H](CN(C)S(=O)(=O)c2cn(C)cn2)[C@@H](C)CN([C@H](C)CO)C3=O)cc1,.,.,.,.,.
CC1=NOC(=O)/C1=C\c1ccc(-c2ccc(Cl)cc2Cl)o1,.,.,.,.,35
O=S(=O)(c1ccc(NC(=S)NCCc2ccccc2)cc1)N1CCOCC1,.,.,.,.,.
COc1ccc(N2C(=O)CC(Sc3nnnn3-c3ccc(F)cc3)C2=O)cc1 (stereo unspecified),102,.,.,96,.
CNC(=O)C1CC(=O)N(CCc2ccc(OC)c(OC)c2)C(=Nc2ccc(F)cc2)S1 (stereo unspecified),.,.,.,.,.
O=C(C(Cc1ccccc1)N1C(=O)C2C3C=CC(C3)C2C1=O)N1CCCCC1 (stereo unspecified),.,.,.,108,.
O=C(CCC(=O)OCC(=O)c1ccc([N+](=O)[O-])cc1)Nc1ccccc1Cl,.,.,.,.,.
CCOC(=O)/C(=C/c1ccc(N2CCC(c3ccccc3)=N2)cc1)C(C)=O,.,/,49,.,/
CN1CCN(C(=O)c2cnn(-c3ccccc3)c2NC(=O)c2ccccc2)CC1,.,.,.,.,.
CCc1n[nH]c(=S)n1/N=C/c1cc(OC)cc([N+](=O)[O-])c1O,.,42,.,62,.
CCCCCCCCCCn1c2c(c(=N)c3c1CCC3)CCC2,.,.,.,.,.
N=C1C=CC(=C(c2ccc(N)cc2)c2ccc(N)cc2)C=C1,.,/,.,50.9,/
CCn1c(SC(=O)NC2CCCCC2)nnc1-c1cccs1,.,.,.,50.6,.
COc1ccc(C(=O)c2sc3nc(-c4ccccc4)ccc3c2N)cc1,.,.,.,.,.
SMILES,CXCR6 inh,APJ antagonist,EBI2 block,CCR6 antag,APJ ag
COc1ccc(S(=O)(=O)N2CCN(C(=O)c3ccccc3Cc3ccccc3)CC2)cc1OC,.,/,.,/,/
C=CC[C@@H](CC(=O)N(CCO)Cc1ccccc1)C(=O)N[C@H](COC(=O)[C@@H](CC=C)Cc1ccc(F)cc1)Cc1ccccc1,.,.,.,.,.
CN1C(=O)[C@@](O)(CC(=O)c2ccccc2)c2cc(Br)ccc21,/,/,.,/,/
C=CCc1cccc(CNn2cnnc2)c1O,62,.,.,.,.
O=C(N/N=C/c1cc([N+](=O)[O-])ccc1O)c1ccc2c(c1)OCCO2,.,.,76.2,.,.
Cc1ccc(C)c(S(=O)(=O)N2CCN(C(=O)CCNS(=O)(=O)c3ccc(C)c(C)c3)CC2)c1,.,.,.,.,.
Fc1cccc(NC(=S)NNc2c3ccccc3nc3ccccc23)c1,.,/,.,56,/
CNC(=S)N1N=C(c2ccc(C)cc2)CC1c1ccc(OC)cc1 (stereo unspecified),.,.,87,.,.
CC(=O)OCCNc1cc(SCc2ccco2)c2nonc2c1[N+](=O)[O-],49.7,/,.,75.3,/
Cc1cc(CNC(=O)COc2ccc(F)cc2Cl)cc(C)c1O,.,.,.,.,.
CCOc1ccc(NC(=S)Nc2ccc3nsnc3c2)cc1,.,.,53,.,.
CCc1noc(C)c1C(=O)N(C)CC(=O)Nc1cccc(OC)c1,.,.,.,.,.
COc1ccccc1COCC(O)CN(Cc1ccco1)Cc1ccccc1O (stereo unspecified),.,.,.,87.7,.
CCC1=NN(C(=O)c2cccc(Br)c2)C(O)(c2ccc(Br)cc2)C1 (stereo unspecified),.,.,.,56.0,.
CC(C)Cc1nnc(NC(=O)c2ccc3c(c2)NC(=O)C(C)S3)s1 (stereo unspecified),.,.,.,.,.
C=C1C(=O)C=C2CN(C(=O)c3ccccc3)[C@@](Cc3ccc(F)cc3)(C(=O)OC)[C@@H]12,87.5,.,75.7,100.3,.
O=C(N/N=C/c1cc([N+](=O)[O-])ccc1O)c1cccc2cc[nH]c12,.,.,63.4,.,.
O=C(COC(=O)c1ccc(OC(F)F)cc1)Nc1cccc(S(=O)(=O)NC2=NCCC2)c1,.,.,.,.,.
C#CC(=O)N(c1cccc(OC)c1)C(C(=O)NC1CCCC1)c1cccs1 (stereo unspecified),.,.,53,.,.
N#C/C(=C(/O)c1ccc([N+](=O)[O-])s1)c1nc2ccccc2[nH]1,.,.,.,63,.
C/C(=N/Nc1ccc([N+](=O)[O-])cc1)c1c[nH]c2ccccc12,.,.,.,70,.
C/C(=C\C(=O)c1ccc(Br)cc1)NNC(=O)c1ccc(O)cc1,.,.,.,.,.
COC(=O)c1ccccc1NC1=C/C(=N\S(=O)(=O)c2cccs2)c2ccccc2C1=O,42,.,.,54,.
Nc1nn(S(=O)(=O)c2ccccc2)cc1-c1ccc([N+](=O)[O-])cc1,.,.,.,.,9.9
Cc1c(N=NC2=C(O)CC(C)(C)CC2=O)c(=O)n(-c2ccccc2)n1C,60.6,.,.,/,.
SMILES,CXCR6 inh,APJ antagonist,EBI2 block,CCR6 antag,APJ ag
CS(=O)(=O)c1ccc2nc(NC(=O)CN3CCC(Cc4ccccc4)CC3)sc2c1,.,.,.,.,.
Cc1ccc(N/C=C(/C#N)c2ccsc2)cc1,.,.,.,.,.
CCOC(=O)c1c(N)sc(-c2ccccc2)c1C,.,.,.,59,.
COc1ccc(-c2cnnc(N/N=C/c3ccc(O)c(OC)c3)n2)cc1,.,.,.,.,.
O=C1NN(c2ccc(Cl)cc2)C(=O)/C1=C\c1ccc(-c2cccc(C(=O)O)c2)o1,.,/,.,.,/
O=C(COc1ccc(Cl)cc1)N1CCN(c2ccc([N+](=O)[O-])c(N3CCCCC3)c2)CC1,.,.,78,.,.
COc1ccccc1C(=O)OCc1c(F)cccc1Cl,.,.,.,.,.
C=CCNC(=O)C1CCN(S(=O)(=O)c2cccs2)CC1,.,.,.,.,.
CC1(C)c2[nH]c3ccccc3c2C[C@@H]2C(=O)N(c3cc(F)ccc3F)C(=O)N21,.,.,.,.,.
Cc1csc(N=Nc2ccc(N(C)C)cc2)[n+]1[O-],47,/,.,/,/

# Screening results (PubChem BioAssay)
